How the values were obtained:
Test in all cases: Alkaline comet assay
Format in all cases: cell-based, human
PC-3 cells = details: PC-3, 20 µM (positive control), 24 h, ± SEM
Outline: (§1)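 Alkaline comet assay. Cells seeded in 6-well plates at 150 000 (HT-29), 250 000 (PC3) or 600 000 (PBLs) per 2 mL and left 24 h, then exposed 24 h (37 °C, 5% CO2) to test compound at 0.5, 1 and 2 µM. Controls: untreated and 20 µM bleomycin. Cells pelleted at 1400 rpm, 10 min, 4 °C. Slides stained with DAPI (1 µg/ml); about 100 cells/slide scored. Output: mean % tail DNA ± SEM; ANOVA with Dunnett's test.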

HT-29 cells = details: HT-29, 20 µM (positive control), 24 h, ± SEM
Outline: as §1

PBLs = details: 20 µM (positive control), 24 h, ± SEM
Outline: as §1

bleomycin was tested, and the “DNA damage (mean tail DNA %)” value (PC-3 cells) was 44.99 ± 2.37%, the “DNA damage (mean tail DNA %)” value (HT-29 cells) was 33.58 ± 3.62% and the “DNA damage (mean tail DNA %)” value (PBLs) was 41.33 ± 1.95%.

From paper PMC12120100 (Scientific Reports, 2025)
